The results in this text go back to the RNAGym collection of RNA variant scans (doi:10.1101/gad.245936.114).

The chains are these.
B1: tRNA (parent)
chain: CUCUCGGUAGCCAAGUUGGUUUAAGGCGCAAGACUUUAAUUUAUCACUACGAAAUCUUGAGAUCGGGCGUUCGACUCGCCCCCGGGAGAUUUUUUCCUCGAGCAA

Fewer inactive variants are shown than the library holds. Some results are limits rather than exact numbers.

This series covers variants of B1. Briefly: nonsense suppression (GFP-seq) (ratio to wild type); higher = more function; SUP4oc tRNA, yeast GFP reporter sort-seq. In short, it runs like this: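 Nonsense suppression (GFPSEQ) is the median GFP/RFP ratio of each sorting bin, weighted by the variant's estimated share of cells in that bin and expressed relative to the unmutated parent tRNA. Yeast strains carried genome-integrated variants of an ochre-suppressor tRNA from a library with ~3% random mutations, plus a galactose-driven GFP ochre reporter and RFP, and were grown in raffinose/galactose medium containing 80 mg/L adenine. Cells were sorted into GFP/RFP bins, each bin was Illumina-sequenced (phred ≥30), and variants were kept only with ≥100 reads and ≥30 cells.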
As to C29G A33G G67A U71G G86A, the nonsense suppression came to 1.12.

Take C29U C82U: the nonsense suppression amounted to 0.224.

Take C27G U57C G86C: the nonsense suppression was ≤ 0.026.

For the variant G28A C34G G59A, the nonsense suppression is ≤ 0.026.

On to G28A A54C C68U, for which the nonsense suppression was determined as 0.18.

Consider G26U C64G, for which the nonsense suppression was ≤ 0.026.

For the variant A31U A62U, the nonsense suppression worked out at 0.0539.

Regarding A30G, the nonsense suppression worked out at 1.11.

As to A30U, the nonsense suppression amounted to 0.575.

For C29U U35C, the nonsense suppression worked out at 0.0545.

Turning to A30G G59C A60C, the nonsense suppression is ≤ 0.026.

G28U A30C A33G A54G U76C C79A: the nonsense suppression is ≤ 0.026.

With G28A A31G, the nonsense suppression was found to be 0.98.

Take G26U G65C U71A G78U: the nonsense suppression is ≤ 0.026.

Regarding A31G A33G C56A G65U, the nonsense suppression was ≤ 0.026.

Turning to C27A A87U, the nonsense suppression is ≤ 0.026.

For A31G G61C, the nonsense suppression was found to be 0.275.

Turning to A31G G61A, the nonsense suppression is 0.8.

Turning to G28U U35A, the nonsense suppression is ≤ 0.026.

Take C29U C77G: the nonsense suppression turned out to be 0.0454.

As for G28U A62G U63A A74C, the nonsense suppression was ≤ 0.026.

On to G28U G78A, for which the nonsense suppression worked out at 0.0292.

Turning to G28U G78U, the nonsense suppression was 0.0435.

In the case of A30U G61A, the nonsense suppression turned out to be 0.0365.

Regarding A30G U55G U63G C64A, the nonsense suppression was ≤ 0.026.

As to G28C C64U, the nonsense suppression turned out to be 0.0765.

For G26U G88C, the nonsense suppression was ≤ 0.026.

In the case of G28A U76G, the nonsense suppression was ≤ 0.026.

Take G28A U76C: the nonsense suppression was 1.09.

For A30U C68G, the nonsense suppression was ≤ 0.026.

G26C U55A: the nonsense suppression was ≤ 0.026.

For G26C U55C, the nonsense suppression is 0.0525.

In the case of A30U U55G G78C A89C, the nonsense suppression is ≤ 0.026.

As for G28C G85U, the nonsense suppression was 0.208.

Take A31C G84U: the nonsense suppression was ≤ 0.026.

As to A31G U70C, the nonsense suppression was found to be 0.0279.

In the case of G26U U71C, the nonsense suppression is ≤ 0.026.

A30U U63A: the nonsense suppression is 0.157.

In the case of C29A U55G, the nonsense suppression is ≤ 0.026.

For the variant A30U U58A G78U, the nonsense suppression amounted to 0.776.

For the variant A31U A60C G66C U70A G85A, the nonsense suppression is ≤ 0.026.

As to A31G U57A, the nonsense suppression was found to be 0.136.

In the case of G28C A60U U70C, the nonsense suppression was ≤ 0.026.

For C27U G61C, the nonsense suppression was found to be 0.0306.

Regarding C27G G28A, the nonsense suppression is ≤ 0.026.

Take C29U: the nonsense suppression is 1.07.

As to C29A, the nonsense suppression was 0.113.

As to C29G, the nonsense suppression is ≤ 0.026.

With A31G, the nonsense suppression turned out to be 1.08.

In the case of A31U, the nonsense suppression came out at 0.177.

For the variant C27G G32U C75A C81G G88C, the nonsense suppression was ≤ 0.026.

Consider G26U G61A, for which the nonsense suppression is ≤ 0.026.

With A30U A54C, the nonsense suppression came to 0.0467.

In the case of C27U G85A, the nonsense suppression was found to be 0.207.

As to A30G A60G, the nonsense suppression turned out to be 0.108.

Regarding G28C U63C, the nonsense suppression was found to be 0.114.

Regarding G28C U63A, the nonsense suppression was 0.225.

G28C G61A U63C: the nonsense suppression was 0.041.

As to C27U C80U, the nonsense suppression came to 0.0446.

C27A G78U: the nonsense suppression was 0.0309.

As to G26U A74C U76G, the nonsense suppression is ≤ 0.026.

Regarding A30G A33G, the nonsense suppression amounted to 0.046.

For A30G A33U, the nonsense suppression was ≤ 0.026.

For C27A A62C, the nonsense suppression amounted to 0.349.

On to A31G U71G, for which the nonsense suppression is ≤ 0.026.

Regarding A30U A74C, the nonsense suppression is 0.0264.

Regarding A30U A74U, the nonsense suppression amounted to 0.0497.

With C29U A87G, the nonsense suppression came out at 0.438.

In the case of G28A A33U, the nonsense suppression came out at 0.0279.

Consider G28A A33G, for which the nonsense suppression amounted to 0.161.

Turning to G28C G73U, the nonsense suppression was 0.0322.

Turning to A30C U70C, the nonsense suppression was ≤ 0.026.

With C27U C77A, the nonsense suppression was ≤ 0.026.

For the variant C29A G73A, the nonsense suppression was ≤ 0.026.

Regarding C29A C72A U76A, the nonsense suppression was ≤ 0.026.

For A30U U55C A87C A89U, the nonsense suppression stood at 0.0456.

On to C29U G85A, for which the nonsense suppression is 1.14.

In the case of C29U G85U, the nonsense suppression came out at 0.0262.

Regarding C27U G59U G61U G66U, the nonsense suppression is ≤ 0.026.

Turning to C29A A60G, the nonsense suppression amounted to 0.0331.

With C27A A30C A60G C77G C81A, the nonsense suppression was ≤ 0.026.

Take G28A A60G: the nonsense suppression was 1.07.

As for C29U C83U, the nonsense suppression came to 0.0384.

For the variant C29U U57G G85C, the nonsense suppression is ≤ 0.026.

For the variant A31G U63G, the nonsense suppression was 0.0741.

For A31G U63C, the nonsense suppression worked out at 0.333.

For the variant A31G U63A, the nonsense suppression came to 0.684.

On to G28A U63C G85U, for which the nonsense suppression is 0.0331.

Turning to G28U U71G, the nonsense suppression is ≤ 0.026.

C29U G59C: the nonsense suppression stood at 0.0272.

Regarding A31G A60C, the nonsense suppression is 0.177.

On to A30G U76A, for which the nonsense suppression was found to be 0.043.

G28C U76C: the nonsense suppression came out at 0.799.

As to C27U A31C G61C, the nonsense suppression was ≤ 0.026.

For the variant A31C A62G G78A, the nonsense suppression was ≤ 0.026.

As to A30G A74U, the nonsense suppression amounted to 0.028.

Consider A30G A74C, for which the nonsense suppression amounted to 0.0554.

With A30G A74G, the nonsense suppression turned out to be 0.098.

With G28C, the nonsense suppression is 1.17.

In the case of G28A, the nonsense suppression came out at 0.975.

Regarding C27U U35A U58A G65A G78C, the nonsense suppression is ≤ 0.026.

Consider A31G G73A, for which the nonsense suppression turned out to be 0.366.

As to C29U A31G, the nonsense suppression was 0.0421.

For G28C G61C, the nonsense suppression was found to be 0.386.

On to A30C A31U, for which the nonsense suppression was ≤ 0.026.

Regarding A30U C64U, the nonsense suppression was ≤ 0.026.

Turning to C27G U58A U63A, the nonsense suppression is ≤ 0.026.

Consider A30U U35G G65U, for which the nonsense suppression is ≤ 0.026.

C29U U35C U58G C64U G66C: the nonsense suppression is ≤ 0.026.

In the case of C27A C29A U71C C79U, the nonsense suppression is ≤ 0.026.

Consider A30U C77G, for which the nonsense suppression stood at 0.0332.

As for A30U C77U, the nonsense suppression was ≤ 0.026.

As for A30G A31G A60U, the nonsense suppression amounted to 0.726.

Take A30U C82G: the nonsense suppression was ≤ 0.026.

Consider A30G U71C, for which the nonsense suppression came out at 0.035.

As to A30G U71A, the nonsense suppression came to 0.05.

For the variant G26U U70G C79U, the nonsense suppression was ≤ 0.026.

With A30G G61C, the nonsense suppression turned out to be 0.251.

As to A30G G61A, the nonsense suppression worked out at 0.75.

Take C27G U57C G59U G86U: the nonsense suppression was ≤ 0.026.

As to G28A U63A C68G U70A G85C, the nonsense suppression is ≤ 0.026.

On to A31U A60U, for which the nonsense suppression worked out at 0.647.

With A31U A60C, the nonsense suppression amounted to 0.0348.

Consider C29U G84A, for which the nonsense suppression stood at 0.0288.

As for C29A G85A, the nonsense suppression amounted to 0.115.

On to G28C A89G, for which the nonsense suppression was found to be 0.0403.

Take G28A G84A G86C: the nonsense suppression was ≤ 0.026.

Take A30U G69U C80U: the nonsense suppression was ≤ 0.026.

For G28A G61A, the nonsense suppression was 0.8.

For A30U G84U, the nonsense suppression is 0.423.

Turning to C29U A33U, the nonsense suppression is 0.0316.

On to A31C U57A, for which the nonsense suppression turned out to be 0.219.

For the variant C29U A30G, the nonsense suppression turned out to be 1.1.

Take C29U A30U: the nonsense suppression was 0.124.

Consider C29U A30C, for which the nonsense suppression came to 0.196.

In the case of C29U U76A, the nonsense suppression came to 0.224.

Consider C29U U76C, for which the nonsense suppression is 0.772.

In the case of C27G C79A, the nonsense suppression is ≤ 0.026.

On to A30G U63C, for which the nonsense suppression came out at 0.205.

For A30G C82U, the nonsense suppression was 0.0497.

Regarding A31G C34U, the nonsense suppression was ≤ 0.026.

Consider A31C G61A C75G, for which the nonsense suppression was ≤ 0.026.

For the variant G28A C82U, the nonsense suppression was found to be 1.15.

As to G28C C79A G85C, the nonsense suppression is 0.0328.

For the variant C29G A87G, the nonsense suppression is ≤ 0.026.

Take A31G A74U: the nonsense suppression amounted to 0.029.

As for C27U A31U, the nonsense suppression came to 0.0324.

Take A31G G67U A74G U76G C81A: the nonsense suppression was ≤ 0.026.

In the case of C27A U55G G61A C83G, the nonsense suppression is ≤ 0.026.

As for A31G C34G U76G, the nonsense suppression is ≤ 0.026.

As to A31C G59C, the nonsense suppression is ≤ 0.026.

Regarding C29A G65C U71G, the nonsense suppression is ≤ 0.026.

Take A30U U76G: the nonsense suppression stood at 0.0538.

Take G28U A33C U63A U71G: the nonsense suppression is ≤ 0.026.

Regarding A30G G85C, the nonsense suppression is ≤ 0.026.

As to A30G G85A, the nonsense suppression is 0.793.

As for G26U C34U, the nonsense suppression is ≤ 0.026.

Regarding A31G A87G, the nonsense suppression turned out to be 0.762.

Take G28A C56G A89C: the nonsense suppression is ≤ 0.026.

As to G26C U57A G73A, the nonsense suppression was ≤ 0.026.

With C27A C34G A60U C77U, the nonsense suppression was ≤ 0.026.

With C29G G32A G67U C75A, the nonsense suppression was ≤ 0.026.

As for A30U C79U, the nonsense suppression is 0.144.

Consider A30U C79G, for which the nonsense suppression is ≤ 0.026.

Consider A30G C77U, for which the nonsense suppression was ≤ 0.026.

On to A30U A62G C81G, for which the nonsense suppression is ≤ 0.026.

With C29G C34G, the nonsense suppression was ≤ 0.026.
